We go through five molecules from ChEMBL document CHEMBL3046693, “Discovery and characterization of sulfoxaflor, a novel insecticide targeting sap-feeding pests” (J Agric Food Chem, 2011).

Data set [1] has as its system Aphis gossypii. In words: Insecticidal activity against Aphis gossypii (cotton aphid) DAS lab strain by leaf disk bioassay. Conditions: foliar. Format: functional.
In data set [2] the test system is Myzus persicae. In words: Insecticidal activity against drug resistant Myzus persicae R-4013A (green peach aphid) by leaf disk bioassay. Format: functional. Conditions: foliar.
The test system of data set [3] is Myzus persicae. In words: Insecticidal activity against Myzus persicae S-USIL (green peach aphid) by leaf disk bioassay. Format: functional. Conditions: foliar.
Data set [4] relates to Myzus persicae. Description: Insecticidal activity against Myzus persicae (green peach aphid) DAS lab strain by leaf disk bioassay. Format: functional. Conditions: foliar.
In data set [5] the test system is Bemisia tabaci. Description: Insecticidal activity against Bemisia tabaci S-4971BT1 (sweet potato whitefly) by leaf disk bioassay. Format: functional. Particulars: S-4971BT1, foliar.
The subject of data set [6] is Bemisia tabaci. Description: Insecticidal activity against rothamsted-resistant Bemisia tabaci Q-biotype R-4971BT9 (sweet potato whitefly) by leaf disk bioassay. It counts as functional. Particulars: Q-biotype R-4971BT9, foliar.
Data set [7] deals with Bemisia tabaci. Description: Insecticidal activity against rothamsted-resistant Bemisia tabaci R-4991BT1 (sweet potato whitefly) by leaf disk bioassay. Particulars: R-4991BT1, foliar. Format: functional.
In data set [8] the test system is Bemisia tabaci. Description: Insecticidal activity against DAS-susceptible Bemisia tabaci S-4971BT1 (sweet potato whitefly) by leaf disk bioassay. It counts as functional. Conditions: S-4971BT1, foliar.
The test system of data set [9] is Bemisia tabaci. Description: Insecticidal activity against DAS insecticide-resistant Bemisia tabaci B-biotype R-PBI (sweet potato whitefly) by leaf disk bioassay. Format: functional. Conditions: foliar.
The subject of data set [10] is Bemisia tabaci. Description: Insecticidal activity against drug sensitive Bemisia tabaci DAS (sweet potato whitefly) lab strain by leaf disk bioassay. Format: functional. Particulars: foliar.
Data set [11] relates to Bemisia tabaci. Description: Insecticidal activity against Bemisia tabaci DAS (sweet potato whitefly) lab strain by leaf disk bioassay. It counts as functional. Conditions: foliar.
In data set [12] the test system is Myzus persicae. Description: Displacement of [3H]imidacloprid from nicotinic acetylcholine receptor in Myzus persicae (green peach aphid) homogenates by scintillation counting. In short, it runs like this: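 Frozen (-80 °C) aphids homogenized at 4 °C in sucrose/Tris/EDTA/PMSF buffer (pH 7.2), filtered, spun 3500 rpm 15 min then 17500 rpm 20 min (4 °C). Pellet resuspended in 120 mM NaCl, 50 mM Tris (pH 7.4). ~2 nM [3H]IMI, 70 μg protein/well and competitor for 60 min at ~22 °C. Protein-started, filtration-stopped, scintillation-counted; total and filter binding measured.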

Data set [13] has as its system Drosophila melanogaster. In words: Activation of Drosophila melanogaster nicotinic acetylcholine receptor alpha2 expressed in Xenopus laevis co-expressing chicken nicotinic acetylcholine receptor beta2 subunit by electrophysiology method. In short, it runs like this: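 Drosophila α2 cRNA co-injected with chicken β2 and C. elegans ric-3 chaperone into defolliculated X. laevis oocytes (≤50 nL at 1 ng/nL). Oocytes held singly in ND-96 (pH 7.6) at 18 °C and recorded 1-4 days after injection on an automated oocyte recording system.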

Data set [14] relates to CYP6G1. In words: Drug metabolism in Drosophila melanogaster D.mel-2 cells over-expressing in CYP6G1 assessed as drug recovery measured 24 hr post dose by HPLC method. It counts as ADME. Particulars: D.mel-2 cells over-expressing CYP6G1, read-out: Drug recovery.
The test system of data set [15] is CYP6G1. Description: (§1) Drug metabolism in Drosophila melanogaster D.mel-2 cells deficient in CYP6G1 assessed as drug recovery measured 24 hr post dose by HPLC method. Format: ADME. Conditions: D.mel-2 cells deficient in CYP6G1, read-out: Drug recovery.
In data set [16] the test system is Myzus persicae. Description: Insecticidal activity against Myzus persicae (green peach aphid) infested UV irradiated leaves of pepper plant exposed to compound at 124 ppm assessed as insect control efficacy post 7 days UV exposure relative to untreated control. It counts as functional. The gist of the method: (§2)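 Aphid control on treated UV-exposed pepper leaves scored 3 days after infestation; four replicates per treatment and time point.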

Data set [17] concerns Myzus persicae. In words: Insecticidal activity against Myzus persicae (green peach aphid) infested UV irradiated leaves of pepper plant exposed to compound at 124 ppm assessed as insect control efficacy post 3 days UV exposure relative to untreated control. Format: functional. In short, it runs like this:
as §2

In data set [18] the test system is Myzus persicae. Description: Insecticidal activity against Myzus persicae (green peach aphid) infested UV irradiated leaves of pepper plant exposed to compound at 124 ppm assessed as insect control efficacy post 0 day UV exposure relative to untreated control. Format: functional. In short, it runs like this:
as §2

Data set [19] in a line: Stability assessed as half life for photolysis in UV chamber at 1000 ppm by HPLC method. Format: physicochemical.
Data set [20] concerns Bemisia tabaci. Description: Resistance index, ratio of LC50 for rothamsted-resistant Bemisia tabaci Q-biotype R-CHLORAKA (sweet potato whitefly) to LC50 for Bemisia tabaci SUD-S. It counts as functional.
Data set [21] concerns Bemisia tabaci. In words: Resistance index, ratio of LC50 for rothamsted-resistant Bemisia tabaci Q-biotype R-4971BT9 (sweet potato whitefly) to LC50 for Bemisia tabaci S-4971BT1. Format: functional.
Data set [22] concerns Bemisia tabaci. In words: Resistance index, ratio of LC50 for drug resistant rothamsted-resistant Bemisia tabaci R-4991BT1 (sweet potato whitefly) to LC50 for DAS-susceptible Bemisia tabaci S-4971BT1. It counts as functional.
The subject of data set [23] is Bemisia tabaci. Description: Resistance index, ratio of LC50 for DAS insecticide-resistant Bemisia tabaci B-biotype R-PB (sweet potato whitefly) to LC50 for drug sensitive Bemisia tabaci DAS lab strain. It counts as functional.
For data set [24], the system named is Myzus persicae. Description: Resistance index, ratio of LC50 for drug resistant Myzus persicae R-4013A (green peach aphid) to LC50 for Myzus persicae S-USIL. It counts as functional.
Data set [25] concerns Bemisia tabaci. In words: Insecticidal activity against rothamsted-resistant Bemisia tabaci Q-biotype R-CHLORAKA (sweet potato whitefly) by leaf disk bioassay. Format: functional. Conditions: foliar.
Data set [26] relates to Bemisia tabaci. In words: Insecticidal activity against Bemisia tabaci SUD-S (sweet potato whitefly) by leaf disk bioassay. Format: functional. Conditions: foliar.
The nature of data set [27]: as §1. Format: ADME. Particulars: 24 h.

Converted amounts (≈) assume the structure as drawn. The source made the active and inactive calls. The calls are words filed in the database; no cut-off is given here.

With `CC(c1ccc(C(F)(F)F)nc1)S(C)(=O)=NC#N` (configuration not stated) [SULFOXAFLOR], the 50% lethal concentration (LC50) in [1] is 0.2 µg/mL (≈ 0.721 µM); in [2], 1.52 µg/mL (≈ 5.48 µM); in data set [3], 4.13 µg/mL (≈ 14.9 µM); in [4], 0.074 µg/mL (≈ 0.267 µM); in data set [5] it was 18 µg/mL (≈ 64.9 µM); in [6], 39 µg/mL (≈ 141 µM). The 50% lethal concentration (LC50) is 28 µg/mL (≈ 101 µM) in data set [7]; 18 µg/mL (≈ 64.9 µM) in data set [8]; 6.4 µg/mL (≈ 23.1 µM) in data set [9]; 2.8 µg/mL (≈ 10.1 µM) in [10]; 0.85 µg/mL (≈ 3.07 µM) in data set [11]; 5 µg/mL (≈ 18 µM) in [25]. Further, the 50% lethal concentration (LC50) in data set [26] was determined as 1.8 µg/mL (≈ 6.49 µM). The outcome in data set [12] and in data set [13] was Active. Moreover, the figures for the remaining at 24 h in [14] and in [15] were 108% and 105%, respectively. Moreover, the figures for the Efficacy in data set [16], in [17] and in [18] were 90%, 100% and 100%, respectively. Moreover, the half-life at 1000 ppm in [19] is 88 h. For the same molecule, the RatioLC50 in [20] turned out to be 2.8; in data set [21], 2.2; in [22], 1.6; in data set [23] it was 2.3; in [24], 0.37.
`O=[N+]([O-])NC1=NCCN1Cc1ccc(Cl)nc1` [IMIDACLOPRID]: the figures for the remaining at 24 h in data set [14] and in data set [15] were 4.5% and 115%, respectively. In addition, in data set [19], the half-life at 1000 ppm is 7 h.
In the case of `C/C(=N\C#N)N(C)Cc1ccc(Cl)nc1` [ACETAMIPRID], in data set [14], the remaining at 24 h was found to be 0%. Moreover, the Drug recovery in [27] was found to be 122.7%.
Consider `CC(c1ccc(Cl)nc1)S(C)(=O)=NC#N` (configuration not stated), for which the median lethal concentration (LC50) in [1] was 3 µg/mL (≈ 12.3 µM); in data set [2], 12.5 µg/mL (≈ 51.3 µM); in [3], 62.3 µg/mL (≈ 256 µM); in [4], 0.374 µg/mL (≈ 1.53 µM); in data set [11], 0.29 µg/mL (≈ 1.19 µM); in data set [25] it was 13.2 µg/mL (≈ 54.2 µM). In [26], this molecule displayed an LC50 of 4.48 µg/mL (≈ 18.4 µM). In addition, the RatioLC50 in data set [20] is reported as 2.9; in data set [24] it was 0.2.
`O=[N+]([O-])/N=C1\NCCN1Cc1ccc(Cl)nc1` [IMIDACLOPRID]: the median lethal concentration (LC50) in data set [1] came to 7.8 µg/mL (≈ 30.5 µM); in [2] it was 15.3 µg/mL (≈ 59.8 µM); in data set [3], 0.896 µg/mL (≈ 3.5 µM); in [4], 0.09 µg/mL (≈ 0.352 µM); in data set [5], 4.4 µg/mL (≈ 17.2 µM); in data set [6], 4500 µg/mL (≈ 17600 µM). Also, the median lethal concentration (LC50) is greater than 1000 µg/mL in data set [7]; 4.4 µg/mL (≈ 17.2 µM) in [8]; 174 µg/mL (≈ 681 µM) in data set [9]; 0.2 µg/mL (≈ 0.782 µM) in data set [10]; 0.37 µg/mL (≈ 1.45 µM) in data set [11]; greater than 1000 µg/mL in data set [25]. The median lethal concentration (LC50) in data set [26] was 1.23 µg/mL (≈ 4.81 µM). Besides, the outcome in data set [13] was Active. For the same molecule, the Efficacy is recorded as 21% in data set [16], 42% in data set [17] and 100% in data set [18]. In addition, the RatioLC50 in data set [20] is greater than 833; in data set [21], 1022; in data set [22] it was greater than 230; in data set [23], 870; in [24], 17.1.
